Results taken from ChEMBL document CHEMBL1221192, “Using substrate engineering to harness enzymatic promiscuity and expand biological catalysis” (Nat Chem Biol, 2006).

Legend:
[1] = molecular target: LACTOSE, ANHYDROUS; assay: (§1) Activity at Neisseria meningitidis lgtC by UV-VIS spectroscopy
Method in brief: (§2)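 Continuous coupled assay: UDP release from LgtC-catalysed galactose transfer (UDP-Gal donor) coupled to NADH oxidation, followed at 340 nm (ε = 6.22 mM–1cm–1) in a temperature-controlled spectrophotometer. Initial rates were fitted directly to obtain kinetic parameters (kcat, Km, kcat/Km).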

[2] = substrate: O=C(OC[C@H]1O[C@@H](O)[C@@H](O)[C@@H](O)[C@@H]1O)c1ccccc1; assay: as §1; method in brief: as §2
[3] = substrate: OC[C@H]1O[C@@H](O[C@H]2[C@H](O)[C@@H](O)[C@H](OCc3ccccc3)O[C@@H]2CO)[C@H](O)[C@@H](O)[C@@H]1O; assay: as §1; method in brief: as §2
[4] = substrate: O[C@@H]1[C@@H](O)[C@H](OCc2ccccc2)OC[C@H]1O; assay: as §1; method in brief: as §2
[5] = substrate: CCCCCCCCO[C@@H]1OC[C@@H](O)[C@H](O)[C@H]1O; assay: (§3) Ratio of Kcat to Km for Neisseria meningitidis lgtC; method in brief: as §2
[6] = substrate: CCCCCCCCO[C@@H]1O[C@H](CO)[C@@H](O)[C@H](O)[C@H]1O; assay: as §3; method in brief: as §2
[7] = substrate: CCCCCCCCO[C@@H]1O[C@H](CO)[C@H](O)[C@H](O)[C@H]1O; assay: as §3; method in brief: as §2
[8] = molecular target: LACTOSE, ANHYDROUS; assay: as §3; method in brief: as §2
[9] = substrate: O=C(OC[C@H]1O[C@@H](O)[C@@H](O)[C@@H](O)[C@@H]1O)c1ccccc1; assay: as §3; method in brief: as §2
[10] = substrate: O=C(O[C@@H]1CO[C@@H](O)[C@H](O)[C@H]1O)c1ccccc1; assay: as §3; method in brief: as §2
[11] = substrate: O=C[C@H](O)[C@@H](O)[C@@H](O)[C@H](O)CO; assay: as §3; method in brief: as §2
[12] = substrate: O=C[C@H](O)[C@@H](O)[C@H](O)CO; assay: as §3; method in brief: as §2
[13] = substrate: OC1OC[C@@H](O)[C@@H](O)[C@@H]1O; assay: as §3; method in brief: as §2
[14] = substrate: OC[C@H]1OC(O)[C@@H](O)[C@@H](O)[C@@H]1O; assay: as §3; method in brief: as §2
[15] = substrate: OC[C@H]1OC(O)[C@H](O)[C@@H](O)[C@@H]1O; assay: as §3; method in brief: as §2
[16] = substrate: OC[C@H]1OC(O)[C@H](O)[C@H](O)[C@@H]1O; assay: as §3; method in brief: as §2
[17] = substrate: OC[C@H]1O[C@@H](O[C@H]2[C@H](O)[C@@H](O)[C@H](OCc3ccccc3)O[C@@H]2CO)[C@H](O)[C@@H](O)[C@@H]1O; assay: as §3; method in brief: as §2
[18] = substrate: O[C@@H]1[C@@H](O)[C@H](OCc2ccccc2)OC[C@H]1O; assay: as §3; method in brief: as §2
[19] = substrate: O[C@@H]1[C@H](O)[C@@H](O)OC[C@H]1O; assay: as §3; method in brief: as §2
[20] = substrate: O[C@H]1[C@H](O)[C@@H](O)[C@H](O)[C@@H](O)[C@H]1O; assay: as §3; method in brief: as §2

B1: Alpha 1,4 galactosyltransferase (Neisseria meningitidis), Q8KHJ3 (protein)
chain: MDIVFAADDNYAAYLCVAAKSVEAAHPDTEIRFHVLDAGISEANRAAVAANLRGGGNIRFIDVNPEDFAGFPLNIRHISITTYARLKLGEYIADCDKVLYLDIDVLVRDSLKPLWDTDLGDNWLGACIDLFVERQNAYKQKIGMADGEYYFNAGVLLINLKKWRQHDIFKMACEWVEQYKDVMQYQDQDILNGLFKGGVCYANSRFNFMPTNDAFMANRFASRHTDPLYRDRTYTAMPVAVSHYCGPAKPWHRDCTAWGAERFTELAGSLTSVPEEWRGKLAVPHRVFPTKRMLQRWRRKLSARFLRKIY
B1 showed a Km [1] of 40 mM, a kcat [1] of 160 s⁻¹ and a Km [2] of 30 mM. The kcat [2] was 2.5 s⁻¹, the Km [3] was 35 mM and the kcat [3] was 1 s⁻¹. The Km [4] was 15 mM, the kcat [4] was 10 s⁻¹ and the kcat/Km [5] was 367 M⁻¹ s⁻¹. The kcat/Km [6] was 23.3 M⁻¹ s⁻¹, the kcat/Km [7] was 63.3 M⁻¹ s⁻¹ and the kcat/Km [8] was 4000 M⁻¹ s⁻¹. The kcat/Km [9] was 83.3 M⁻¹ s⁻¹, the kcat/Km [10] was 200 M⁻¹ s⁻¹ and the kcat/Km [11] was 5 M⁻¹ s⁻¹. For the same protein, the kcat/Km [12] was 30 M⁻¹ s⁻¹, the kcat/Km [13] was 1.67 M⁻¹ s⁻¹ and the kcat/Km [14] was 5 M⁻¹ s⁻¹. It also gave a kcat/Km [15] of 3.33 M⁻¹ s⁻¹, a kcat/Km [16] of 0.833 M⁻¹ s⁻¹ and a kcat/Km [17] of 28.3 M⁻¹ s⁻¹. The kcat/Km [18] was 667 M⁻¹ s⁻¹, the kcat/Km [19] was 5 M⁻¹ s⁻¹ and the kcat/Km [20] was 3.33 M⁻¹ s⁻¹.
